Reference: ChEMBL document CHEMBL2057145, “Development of novel antibacterial agents against methicillin-resistant Staphylococcus aureus” (Bioorg Med Chem, 2012)
Values after ≈ are worked out from the molar mass of the structure shown.

How the values were obtained:
Staphylococcus aureus [1] = experiment: Antibacterial activity against Staphylococcus aureus ATCC 29213 after 24 hrs by broth microdilution method; assay type: functional; settings: ATCC 29213, 24 h
[2] = system: Staphylococcus epidermidis; experiment: Antibacterial activity against Staphylococcus epidermidis ATCC 35984 after 24 hrs by broth microdilution method; assay type: functional; settings: RP62A
HT-29 = experiment: Antiproliferative activity against human HT-29 cells after 24 hrs by MTT assay; assay type: cell-based; settings: HT-29, 24 h
Summary of the method: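 HT-29 human colon adenocarcinoma cells seeded at 1 × 10⁴ cells/well in RPMI 1640 with 10% FBS and 10 µg/mL gentamicin, left overnight at 37 °C, 5% CO₂. Medium then replaced with medium holding test agents (final DMSO 0.1%; DMSO-only controls), at least 6 wells per condition, for 24 h. Viability read by MTT (0.5 mg/mL, 2 h, 37 °C), DMSO solubilization, absorbance 570 nm.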

[3] = Selectivity ratio of IC50 for human HT-29 cells to MIC for Staphylococcus aureus ATCC 29213; assay type: functional
Summary of the method: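 Ratio of HT-29 IC50 (MTT assay, 24 h exposure) to MIC against S. aureus ATCC 29213 (CLSI broth microdilution, 24 h, 37 °C).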

[4] = system: Staphylococcus epidermidis; experiment: Antibacterial activity against Staphylococcus epidermidis ATCC 12228 after 24 hrs by broth microdilution method; assay type: functional; settings: ATCC 12228, 24 h
Staphylococcus aureus [5] = experiment: Antibacterial activity against methicillin-resistant Staphylococcus aureus ATCC 33592 after 24 hrs by broth microdilution method; assay type: functional; settings: ATCC 33592, 24 h
Summary of the method: (§1)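 CLSI broth microdilution. Bacteria grown overnight on LB agar, suspended in PBS, then exposed to test agents at 0.25 to 64 µg/mL in triplicate. Incubation 37 °C for 24 h. MIC is the lowest concentration with no visible bacterial growth. DMSO stocks diluted in culture medium to a final DMSO of 0.1%.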

Staphylococcus aureus [6] = experiment: Antibacterial activity against methicillin-resistant Staphylococcus aureus expressing […] subtype VT after 24 hrs by broth microdilution method; assay type: functional; summary of the method: as §1
[7] = system: Staphylococcus haemolyticus; experiment: Antibacterial activity against Staphylococcus haemolyticus ATCC 29970 after 24 hrs by broth microdilution method; assay type: functional; settings: ATCC 29970, 24 h
Staphylococcus hominis = experiment: Antibacterial activity against Staphylococcus hominis ATCC 27844 after 24 hrs by broth microdilution method; assay type: functional; settings: ATCC 27844, 24 h
[8] = system: Staphylococcus intermedius; experiment: Antibacterial activity against Staphylococcus intermedius ATCC 29663 after 24 hrs by broth microdilution method; assay type: functional; settings: ATCC 29663, 24 h
[9] = system: Staphylococcus saprophyticus; experiment: Antibacterial activity against Staphylococcus saprophyticus ATCC 15305 after 24 hrs by broth microdilution method; assay type: functional; settings: ATCC 15305, 24 h
[10] = system: Staphylococcus lugdunensis; experiment: Antibacterial activity against Staphylococcus lugdunensis isolate NTUH after 24 hrs by broth microdilution method; assay type: functional
Staphylococcus aureus [11] = experiment: Antibacterial activity against methicillin-resistant Staphylococcus aureus ATCC 49476 after 24 hrs by broth microdilution method; settings: ATCC 49476, 24 h
Staphylococcus aureus [12] = experiment: Antibacterial activity against Staphylococcus aureus ATCC 12598 after 24 hrs by broth microdilution method; assay type: functional; settings: ATCC 12598, 24 h
Summary of the method: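 CLSI broth microdilution. Incubation 37 °C for 24 h. MIC is the lowest concentration with no visible bacterial growth. DMSO stocks diluted in culture medium to a final DMSO of 0.1%.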

Staphylococcus aureus [13] = experiment: Bactericidal activity against Staphylococcus aureus ATCC 29213 assessed as decrease in bacterial count at 8 times compound MIC after 24 hrs by time-kill assay; assay type: functional; parameters: scale not given: the % may be the effect or the level left
Summary of the method: (§2)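 S. aureus ATCC 29213 at 5 × 10⁵ CFU/mL in CAMHB exposed to test agents at 2-, 4- and 8-fold MIC, in triplicate. DMSO-matched medium served as control. At successive times, aliquots serially diluted in PBS and plated on LB agar (37 °C, 16 h). Counts given as CFU/mL, mean ± SD (n = 3); 99.9% killing used as reference.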

Staphylococcus aureus [14] = experiment: Bactericidal activity against Staphylococcus aureus ATCC 29213 assessed as decrease in bacterial count at 2 to 8 times compound MIC by time-kill assay; assay type: functional, organism-based; settings: TDE = time-dependent effect; summary of the method: as §2

SMILES | MIC (Staphylococcus aureus [1]) | MIC [2] | IC50 (HT-29) | Ratio [3] | MIC (Staphylococcus aureus [5]) | MIC (Staphylococcus aureus [6]) | MIC [8] | MIC [10] | other results
NCCCC[C@@H](N)C(=O)Nc1ccc(-n2nc(C(F)(F)F)cc2-c2ccc3c(c2)Nc2ccccc2S3)cc1 | 4 µg/mL (≈ 7.24 µM) | 4 µg/mL (≈ 7.24 µM) | 17.5 µg/mL (≈ 31.7 µM) | 4.4 |  |  |  |  | 
NCCC(=O)Nc1ccc(-n2nc(C(F)(F)F)cc2-c2ccc(-c3ccc(C(F)(F)F)cc3)cc2)cc1 | 4 µg/mL (≈ 7.72 µM) | 4 µg/mL (≈ 7.72 µM) | 4.2 µg/mL (≈ 8.1 µM) | 1.1 |  |  |  |  | 
NCCC(=O)Nc1ccc(-n2nc(C(F)(F)F)cc2-c2ccc3c(c2)Nc2ccccc2S3)cc1 | 4 µg/mL (≈ 8.07 µM) | 4 µg/mL (≈ 8.07 µM) | 7.5 µg/mL (≈ 15.1 µM) | 1.9 |  |  |  |  | 
NS(=O)(=O)c1ccc(-n2nc(C(F)(F)F)cc2-c2ccc(-c3ccc(Cl)cc3)cc2)cc1 | 4 µg/mL (≈ 8.37 µM) | 8 µg/mL (≈ 16.7 µM) | 12.5 µg/mL (≈ 26.2 µM) | 3.1 |  |  |  |  | 
NS(=O)(=O)Nc1ccc(-n2nc(C(F)(F)F)cc2-c2ccc3cc4ccccc4cc3c2)cc1 |  |  | 11 µg/mL (≈ 22.8 µM) | 2.8 | 2 µg/mL (≈ 4.15 µM) | 2 µg/mL (≈ 4.15 µM) | 4 µg/mL (≈ 8.29 µM) | 4 µg/mL (≈ 8.29 µM) | MIC [4]: 2 µg/mL (≈ 4.15 µM); MIC [7]: 16 µg/mL (≈ 33.2 µM); MIC (Staphylococcus hominis): 2 µg/mL (≈ 4.15 µM); MIC [9]: 8 µg/mL (≈ 16.6 µM); MIC (Staphylococcus aureus [11]): 2 µg/mL (≈ 4.15 µM)
NS(=O)(=O)Nc1ccc(-n2nc(C(F)(F)F)cc2-c2ccc(-c3ccc(Br)cc3)cc2)cc1 | 1 µg/mL (≈ 1.86 µM) |  |  | 10 | 1 µg/mL (≈ 1.86 µM) | 1 µg/mL (≈ 1.86 µM) | 2 µg/mL (≈ 3.72 µM) | 2 µg/mL (≈ 3.72 µM) | MIC (Staphylococcus aureus [12]): 1 µg/mL (≈ 1.86 µM); MIC [4]: 1 µg/mL (≈ 1.86 µM); MIC (Staphylococcus aureus [11]): 1 µg/mL (≈ 1.86 µM)
NCCCC[C@H](N)C(=O)Nc1ccc(-n2nc(C(F)(F)F)cc2-c2ccc3c(c2)Nc2ccccc2S3)cc1 | 2 µg/mL (≈ 3.62 µM) |  | 5.2 µg/mL (≈ 9.41 µM) | 2.6 |  |  |  |  | 
NCCCC[C@H](N)C(=O)Nc1ccc(-n2nc(C(F)(F)F)cc2-c2ccc(-c3ccc(C(F)(F)F)cc3)cc2)cc1 | 4 µg/mL (≈ 6.95 µM) | 4 µg/mL (≈ 6.95 µM) | 3.3 µg/mL (≈ 5.73 µM) | 0.8 |  |  |  |  | 
NC(=O)c1ccc(-n2nc(C(F)(F)F)cc2-c2c3ccccc3cc3ccccc23)cc1 | 2 µg/mL (≈ 4.64 µM) | 2 µg/mL (≈ 4.64 µM) | 12 µg/mL (≈ 27.8 µM) | 6 | 4 µg/mL (≈ 9.27 µM) |  | 4 µg/mL (≈ 9.27 µM) | 4 µg/mL (≈ 9.27 µM) | Activity (Staphylococcus aureus [13]): 99.14%; Activity (Staphylococcus aureus [14]): tde
NCCC(=O)Nc1ccc(-n2nc(C(F)(F)F)cc2-c2ccc3c(ccc4ccccc43)c2)cc1 | 4 µg/mL (≈ 8.43 µM) | 4 µg/mL (≈ 8.43 µM) | 6 µg/mL (≈ 12.6 µM) | 1.5 |  |  |  |  | 
Cc1ccc(-c2cc(C(F)(F)F)nn2-c2ccc(NS(N)(=O)=O)cc2)cc1 | 4 µg/mL (≈ 10.1 µM) | 4 µg/mL (≈ 10.1 µM) | 28 µg/mL (≈ 70.6 µM) | 7 | 4 µg/mL (≈ 10.1 µM) | 4 µg/mL (≈ 10.1 µM) | 8 µg/mL (≈ 20.2 µM) | 16 µg/mL (≈ 40.4 µM) | MIC (Staphylococcus aureus [12]): 4 µg/mL (≈ 10.1 µM); MIC [4]: 4 µg/mL (≈ 10.1 µM); MIC (Staphylococcus aureus [11]): 4 µg/mL (≈ 10.1 µM)
NS(=O)(=O)Nc1ccc(-n2nc(C(F)(F)F)cc2-c2ccc(-c3ccccc3)cc2)cc1 | 1 µg/mL (≈ 2.18 µM) |  |  | 16 | 1 µg/mL (≈ 2.18 µM) | 1 µg/mL (≈ 2.18 µM) | 2 µg/mL (≈ 4.36 µM) | 2 µg/mL (≈ 4.36 µM) | MIC (Staphylococcus aureus [12]): 1 µg/mL (≈ 2.18 µM); MIC (Staphylococcus aureus [11]): 1 µg/mL (≈ 2.18 µM)
O=C(N[C@H](CO)[C@H](O)c1ccc([N+](=O)[O-])cc1)C(Cl)Cl [CHLORAMPHENICOL] | 8 µg/mL (≈ 24.8 µM) | 8 µg/mL (≈ 24.8 µM) |  |  | 64 µg/mL (≈ 198 µM) | 32 µg/mL (≈ 99 µM) |  | 2 µg/mL (≈ 6.19 µM) | 
NCCC(=O)Nc1ccc(-n2nc(C(F)(F)F)cc2-c2ccc3c(c2)oc2ccccc23)cc1 | 4 µg/mL (≈ 8.61 µM) | 4 µg/mL (≈ 8.61 µM) |  | 1.8 |  |  |  |  | 
NCC(=O)Nc1ccc(-n2nc(C(F)(F)F)cc2-c2ccc3c(c2)Nc2ccccc2S3)cc1 | 4 µg/mL (≈ 8.31 µM) | 4 µg/mL (≈ 8.31 µM) |  | 1.6 |  |  |  |  | 
NCC(=O)Nc1ccc(-n2nc(C(F)(F)F)cc2-c2ccc3c(c2)oc2ccccc23)cc1 | 4 µg/mL (≈ 8.88 µM) | 4 µg/mL (≈ 8.88 µM) | 6.5 µg/mL (≈ 14.4 µM) | 1.6 |  |  |  |  | 
NCC(=O)Nc1ccc(-n2nc(C(F)(F)F)cc2-c2ccc3c(ccc4ccccc43)c2)cc1 [AR-12] | 4 µg/mL (≈ 8.69 µM) | 4 µg/mL (≈ 8.69 µM) |  | 0.9 |  |  |  |  | 
Cc1ccc(-c2ccc(-c3cc(C(F)(F)F)nn3-c3ccc(NS(N)(=O)=O)cc3)cc2)cc1 | 1 µg/mL (≈ 2.12 µM) |  |  | 9 | 1 µg/mL (≈ 2.12 µM) | 1 µg/mL (≈ 2.12 µM) | 2 µg/mL (≈ 4.23 µM) | 2 µg/mL (≈ 4.23 µM) | MIC (Staphylococcus aureus [12]): 1 µg/mL (≈ 2.12 µM); MIC [4]: 1 µg/mL (≈ 2.12 µM); MIC (Staphylococcus aureus [11]): 1 µg/mL (≈ 2.12 µM)
NS(=O)(=O)Nc1ccc(-n2nc(C(F)(F)F)cc2-c2ccc3ccccc3c2)cc1 | 1 µg/mL (≈ 2.31 µM) |  |  | 19 |  |  | 2 µg/mL (≈ 4.63 µM) | 4 µg/mL (≈ 9.25 µM) | 
NCCCC[C@H](N)C(=O)Nc1ccc(-n2nc(C(F)(F)F)cc2-c2ccc3c(ccc4ccccc43)c2)cc1 |  |  | 19.5 µg/mL (≈ 36.7 µM) | 4.9 |  |  |  |  | 
CC1(C)S[C@@H]2[C@H](NC(=O)[C@H](N)c3ccccc3)C(=O)N2[C@H]1C(=O)O [AMPICILLIN] | 8 µg/mL (≈ 22.9 µM) | 64 µg/mL (≈ 183 µM) |  |  | > 64 µg/mL | > 64 µg/mL | 0.125 µg/mL (≈ 0.358 µM) | 32 µg/mL (≈ 91.6 µM) | MIC (Staphylococcus aureus [12]): 0.25 µg/mL (≈ 0.715 µM); MIC [4]: 16 µg/mL (≈ 45.8 µM); MIC [7]: 0.25 µg/mL (≈ 0.715 µM); MIC (Staphylococcus hominis): < 0.0625 µg/mL; MIC [9]: 0.5 µg/mL (≈ 1.43 µM); MIC (Staphylococcus aureus [11]): 64 µg/mL (≈ 183 µM)
NCCCC[C@@H](N)C(=O)Nc1ccc(-n2nc(C(F)(F)F)cc2-c2ccc3c(ccc4ccccc43)c2)cc1 | 4 µg/mL (≈ 7.52 µM) | 4 µg/mL (≈ 7.52 µM) |  | 0.8 |  |  |  |  | 
